High-throughput results deposited in PubChem by several laboratories.
Hits are enriched below; roughly 9.6% of the tested compounds scored in any of these assays.
Ba/F3 V617F tox: reduce viability of Ba/F3 cells dependent on JAK2V617F | actives 1.1% (n = 220,000) | AID 1446 | Ba/F3 EpoR-JAK2V617F viability, ATP luminescence | inhibition, % at 5.6 µM;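 active = inhibition above the campaign mean plus 3 SD over all tested compounds, cut at about 24% in these data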;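 note: cytokine-independent growth of Ba/F3 cells driven by EpoR plus mutant JAK2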
APP transl inh: APP translation inhibition | SH-SY5Y APP 5'UTR-luciferase reporter, luminescence | actives 0.82% (n = 190,000) | inhibition, % at 2 µM | AID 1285;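 active = inhibition above a set limit, derived from the sample mean plus 3 SD, cut at about 45% in these data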
MT stabilize HCS: microtubule stabilization, imaging screen | % tubulin-high responders, % at 10 µM | HeLa tubulin immunostaining HCS, 24 h; share of cells brighter than vehicle mean+2SD | actives 0.83% (n = 200,000) | AID 2205;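 active = plate Z-score above 3 for both tubulin-high and condensed-nucleus cell shares, with cell loss under 80%, at 10 µM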;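 note: anti alpha tubulin signal scored within the nucleus-defined area of each cell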
b-catenin transl: modulators of beta-catenin nuclear translocation. HeLa beta-catenin nuclear translocation, immunofluorescence imaging. nuclear translocation activity, % at 5 µM. actives 0.3% (n = 190,000);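 active = nuclear translocation activity above 50% at 5 µM, with a well cell count of 50 or more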;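 note: per-cell ratio of nuclear to cytoplasmic median beta-catenin stain intensity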
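Assay system: human HeLa cells, native beta-catenin; doses: 5 µM primary, 0.02–20 µM confirmation; incubation: compound treatment 24 h, 37°C, 5% CO2; technique: fluorescence imaging of beta-catenin antibody stain plus DAPI; measure: % activation, nuclear-to-cytoplasmic median beta-catenin signal ratio per cell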
L major viab: reduces viability of Leishmania major promastigotes | resazurin fluorescence viability | inhibition, % at 10 µM | actives 9% (n = 200,000) | AID 1063; in the data active = inhibition above about 50%;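 note: promastigotes grown with compound for 44 hours at 28 °C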
BaF3 tox: parental Ba/F3 viability inhibition as JAK2V617F counter-screen; inhibition, % at 5.6 µM; actives 1.1% (n = 220,000); CellTiter-Glo ATP luminescence; AID 1486;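 active = inhibition above a per-campaign cutoff, the mean inhibition of all tested compounds plus 3 SD, cut at about 27% in these data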
Hits are given with their value; . = inactive; / = no result given.

SMILES	Ba/F3 V617F tox	APP transl inh	MT stabilize HCS	b-catenin transl	L major viab	BaF3 tox
CC(C)N(NC(=O)c1cccc2ccccc12)C(C)C	.	.	.	.	.	.
Cc1ccc(OCCn2c(NC(=O)c3ccco3)nc3ccccc32)cc1	.	.	.	.	.	.
CCc1ccc(NC(=O)N(Cc2ccco2)C(C)c2cccs2)cc1 (stereo not drawn)	.	.	.	.	70	.
CCC(C)c1ccccc1OCCOCCN1CCCC1 (stereo not drawn)	.	.	.	.	98	.
Cc1onc(-c2ccccc2)c1C(=O)NNC(=S)NC(=O)c1ccc(Cl)cc1Cl	.	.	.	.	.	.
Cc1ccc(C(=O)Oc2ccc(Cl)c3cccnc23)cc1[N+](=O)[O-]	.	.	.	.	98	.
Cc1ccc(NC(=O)C2(c3ccc([N+](=O)[O-])cc3)CCCC2)cc1	.	.	.	.	.	50
O=S(=O)(Nc1ccccn1)c1cccc(S(=O)(=O)c2ccc(Br)cc2)c1	.	.	.	.	.	.
COc1ccc(C2=CC(=O)CC(c3ccccc3)C2)cc1 (stereo not drawn)	.	.	.	.	59	.
CCCCC(=O)NC(c1ccc(OC)c(OC)c1)c1c(O)ccc2ccccc12 (stereo not drawn)	.	.	.	.	100	.
S=C(NC1CCCCC1)NC1CC2CCC(C1)N2Cc1ccccc1 (stereo not drawn)	.	.	.	.	89.6	.
CCCSC1=C(C#N)C(c2cccs2)C(C(=O)Nc2ccccc2)=C(C)N1 (stereo not drawn)	.	.	.	.	89	.
Cc1ccc(CNC(=O)C2CCN(S(=O)(=O)c3c(C)noc3/C=C/c3ccco3)CC2)cc1	.	.	.	/	93	.
Cc1cc2c(c(=O)o1)C(c1cccs1)C(C#N)=C(N)O2 (stereo not drawn)	.	.	.	.	61.5	.
CC(C)Cn1c(N2CCN(CC(=O)Nc3ccc(Cl)cc3)CC2)nc2ccccc21	.	.	.	.	86	.
O=C(NCCCN1CCCC1)c1ccc(CSCc2cccc(Cl)c2)o1	.	.	.	/	99	.
Cc1cc(C)n(-c2nc3c(c(=O)[nH]c(=O)n3C)n2Cc2ccccc2)n1	.	.	.	.	.	.
COC(=O)COc1cccc(/C=N/NC(=O)CCSc2ccccc2)c1	.	.	.	.	.	.
OC(COCc1ccccc1)CN1CCCC1 (stereo not drawn)	.	.	.	.	.	.
CN(C)c1ccc(/C=C/C(=O)c2ccc3c(c2)OCCO3)cc1[N+](=O)[O-]	.	.	.	.	92	.
Cc1cccc(OCCCOc2cccc3cccnc23)c1C	.	.	.	.	69	.
Cc1ccc(CN2CC(C(=O)Nc3nnc(SCc4c(Cl)cccc4Cl)s3)CC2=O)cc1 (stereo not drawn)	.	.	.	.	.	.
CCN1CCN(c2cc(C)c3cc(NC(=S)N4CCN(c5ccccc5F)CC4)ccc3n2)CC1	.	.	.	.	99	.
CC(C)Cc1ccc(C(C)NC(=O)c2ccc(=O)[nH]c2)cc1 (stereo not drawn)	.	.	.	.	.	.
CC(C)(C)NC(=O)CON=C1c2ccccc2-c2ccccc21	.	.	.	/	.	.
SMILES	Ba/F3 V617F tox	APP transl inh	MT stabilize HCS	b-catenin transl	L major viab	BaF3 tox
O=C(CSc1nc2c(c(C(F)(F)F)n1)CCc1ccccc1-2)NCc1ccccc1	.	.	.	.	.	.
c1ccc(-c2cc(-c3nnc4n3N=C(c3ccc5ccccc5c3)CS4)[nH]n2)cc1	.	.	21	.	55	.
Cc1ccc2cc(CN(c3ccccc3)S(=O)(=O)c3ccccc3)c(=O)[nH]c2c1	.	/	/	.	/	.
CCOC(=O)c1ccc(NC(=O)CSc2nc3c(c(=O)n2CC)SC(C)C3)cc1 (stereo not drawn)	.	.	.	.	53	.
C(=N\c1nc2ccccc2n1CCN1CCCCC1)/c1cccs1	.	.	.	.	53	.
COc1cc([N+](=O)[O-])ccc1-c1ccc(/C=N/NC(=O)c2ccccc2O)o1	.	/	/	.	/	.
COc1cc2c(cc1OC)CN(CC(=O)NC(=O)NCc1ccccc1)CC2	.	.	.	.	.	.
O=C(Nc1ccc(Cl)c([N+](=O)[O-])c1)ONC1=NCCCCC1	.	.	.	.	.	.
CCCCN(C)CCCNC(=O)C1CC(=O)N(Cc2ccc(OC)cc2)C1 (stereo not drawn)	.	.	.	.	.	.
COc1ccc(Nc2nc(NC(C)(C)C)nc(N3CCOCC3)n2)c(OC)c1	.	.	.	.	.	.
COc1ccc(CNc2ncccn2)cc1OC	.	.	.	.	.	.
Cc1cccc(NC(=O)/C=C/c2ccc(Cl)cc2)n1	.	.	.	.	.	.
CC1CC(C)(C)CC2(C1)NC(=S)N(c1ccccc1)N2 (stereo not drawn)	.	.	.	/	.	.
O=C(O)CCC(=O)N1CCC(n2nnc3cc(C(F)(F)F)ccc32)CC1	.	/	/	.	/	.
